# Measured values of several laboratories.
# Compare with care: the assays were run in different laboratories.
# USP2: Ubiquitin carboxyl-terminal hydrolase 2 (USP2, Homo sapiens, UniProt O75604)
# PTK2: Focal adhesion kinase 1 (PTK2, Homo sapiens, UniProt Q05397)
# MAOA: Amine oxidase [flavin-containing] A (MAOA, Homo sapiens, UniProt P21397)
# ACE2: Angiotensin-converting enzyme 2 (ACE2, Homo sapiens, UniProt Q9BYF1)
SMILES,target,read-out,action,technique,tested at,time,inhibition [%]
CN(C)C(=O)COC(=O)Cc1ccc(OC(=O)c2ccc(NC(=N)N)cc2)cc1,USP2,enzyme activity,inhibitor,,10 µM,,1
C#Cc1n[nH]c2c(-c3cn([C@@H](C)c4ccccc4)c(=O)[nH]c3=O)cc(F)cc12,PTK2,enzyme activity,inhibitor,,0.1 µM,,3.8
Cc1ccc2nc(N3C(=O)C(O)=C(C(=O)OC(C)(C)C)C3c3ccc(-c4ccc(Cl)cc4)o3)sc2c1 (centres unmarked),"UDP-N-acetylglucosamine 1-carboxyvinyltransferase (murA, Escherichia coli K-12, UniProt P0A749)",enzyme activity,inhibitor,,20 µM,,88
CCN(CC)CCCC[C@H](NC(=O)[C@H](CC(C)C)NC(=O)[C@H](C)NC(=O)[C@H](Cc1ccccc1)NC(=O)c1ccc(C(C)(C)C)cc1)C(=O)N[C@@H](CO)C(=O)OC,"Vasoactive intestinal polypeptide receptor 1 (VIPR1, Homo sapiens, UniProt P32241)",ligand displacement,,radioligand,10 µM,,-9
COCc1c(-c2cc3cc(C)cc(OC)c3s2)c2c(N)ncnn2c1CN1CCNC(=O)C1,MAOA,enzyme activity,inhibitor,,10 µM,,-3
O=C(Nc1cccnn1)N1CCN([C@@H]2CCOc3cc(C(F)(F)F)ccc32)CC1,ACE2,enzyme activity,inhibitor,,20 µM,,3
N=C(N)c1ccc2cc(OC(=O)c3ccc(N=C(N)N)cc3)ccc2c1,USP2,enzyme activity,inhibitor,,10 µM,,0
Cn1cc(-c2cccc(N3CCc4c(sc5c4CC(C)(C)C5)C3=O)c2CO)cc(Nc2ccncn2)c1=O,"Cyclin-dependent kinase 5, with p25 (CDK5, Homo sapiens, UniProt Q00535)",enzyme activity,inhibitor,,1 µM,,2
CC(C)C[C@H](NC(=O)[C@H]1O[C@@H]1C(=O)O)C(=O)NCCCCN=C(N)N,"Cathepsin S (CTSS, Homo sapiens, UniProt P25774)",enzyme activity,inhibitor,,50 nM,,81
O=C(Nc1ccc([N+](=O)[O-])cc1[N+](=O)[O-])c1ccc2c(c1)OCO2,MAOA,enzyme activity,inhibitor,,1 µM,20 min,44
COc1cc(Nc2ncc(F)c(Nc3ccc4c(n3)NC(=O)C(C)(C)O4)n2)cc(OC)c1OC,"Homeodomain-interacting protein kinase 3 (HIPK3, Homo sapiens, UniProt Q9H422)",binding,,competition with immobilised ligand,10 µM,,64
CCOC(=O)c1ccc(OC(=O)CCCCCNC(=N)N)cc1,"Dipeptidyl peptidase 3 (DPP3, Homo sapiens, UniProt Q9NY33)",enzyme activity,inhibitor,,10 µM,,4
C#Cc1n[nH]c2c(-c3cn([C@@H](C)c4ccccn4)c(=O)[nH]c3=O)cc(F)cc12,PTK2,enzyme activity,inhibitor,,0.1 µM,,4.5
CN(CCN1CCC(OC(=O)Nc2ccccc2-c2ccccc2)CC1)C(=O)c1ccc(CN2CCC(C(N)=O)CC2)cc1,MAOA,enzyme activity,inhibitor,,1 µM,,-2
Cc1ncc(C)n2nc(/C=C/c3nc(N4CCCC4)cc(N4CCOCC4)n3)nc12,ACE2,enzyme activity,inhibitor,,10 µM,,11
C[C@H](C(=O)N[C@H]1COc2ccccc2[C@@H]1S(C)(=O)=O)c1ccc(F)cc1,MAOA,cell-free assay,inhibitor,,10 µM,,-2
O=c1ccoc2ccc(OCCCCN3CCCCC3)cc12,MAOA,enzyme activity,inhibitor,fluorescence,10 µM,,16
